Assay results taken from ChEMBL document CHEMBL5247575 (J Med Chem, 2018).

What follows are molecules tested on Klebsiella pneumoniae (assay: Synergistic antibacterial activity against Klebsiella pneumoniae 761/1723 producing KPC-3 assessed as meropenem MIC at 8 ug/ml by broth microdilution method). Settings: dose 8 µg/ml.
Format: functional

Compound	MIC
O=C(NNC(=O)[C@@H]1CC[C@@H]2CN1C(=O)N2OS(=O)(=O)O)[C@@H]1CCCNC1 [ZIDEBACTAM]	≤ 0.12 µg/mL

These molecules were tested on Klebsiella pneumoniae (assay: Synergistic antibacterial activity against Klebsiella pneumoniae 935/1884 producing KPC-3 assessed as meropenem MIC at 8 ug/ml by broth microdilution method). Settings: dose 8 µg/ml.
Format: functional

Compound	MIC
O=C(NNC(=O)[C@@H]1CC[C@@H]2CN1C(=O)N2OS(=O)(=O)O)[C@@H]1CCCNC1 [ZIDEBACTAM]	≤ 0.12 µg/mL

These molecules were tested on Escherichia coli (assay: Synergistic antibacterial activity against Escherichia coli DH10B transfected with pBC SK (-) PDC-3 assessed as meropenem MIC at 4 ug/ml by broth microdilution method). Settings: dose 4 µg/ml.
Format: functional
Method in brief: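 Broth microdilution per CLSI guidelines, using custom frozen panels. […] Each partner drug was also tested alone. MICs were run in triplicate and the modal value is reported.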

Compound	MIC
O=C(NNC(=O)[C@@H]1CC[C@@H]2CN1C(=O)N2OS(=O)(=O)O)[C@@H]1CCCNC1 [ZIDEBACTAM]	≤ 0.12 µg/mL

What follows are molecules tested on Escherichia coli (assay: Synergistic antibacterial activity against Escherichia coli DH10B assessed as meropenem MIC at 8 ug/ml by broth microdilution method). Settings: dose 8 µg/ml.
Format: functional

Compound	MIC
O=C(NNC(=O)[C@@H]1CC[C@@H]2CN1C(=O)N2OS(=O)(=O)O)[C@@H]1CCCNC1 [ZIDEBACTAM]	≤ 0.12 µg/mL

These molecules were tested on Acinetobacter baumannii (assay: Synergistic antibacterial activity against Acinetobacter baumannii PR476 producing OXA-24/40 assessed as cefepime MIC at 4 ug/ml by broth microdilution method). Settings: dose 4 µg/ml.
Format: functional

Compound	MIC
O=C(NNC(=O)[C@@H]1CC[C@@H]2CN1C(=O)N2OS(=O)(=O)O)[C@@H]1CCCNC1 [ZIDEBACTAM]	1 µg/mL

What follows are molecules tested on Pseudomonas aeruginosa (assay: Synergistic antibacterial activity against Pseudomonas aeruginosa 715 assessed as meropenem MIC at 8 ug/ml by broth microdilution method). Settings: dose 8 µg/ml.
Format: functional

Compound	MIC
O=C(NNC(=O)[C@@H]1CC[C@@H]2CN1C(=O)N2OS(=O)(=O)O)[C@@H]1CCCNC1 [ZIDEBACTAM]	8 µg/mL

Each molecule was assayed on Escherichia coli (assay: Synergistic antibacterial activity against Escherichia coli DH10B assessed as cefepime MIC at 8 ug/ml by broth microdilution method). Settings: dose 8 µg/ml.
Format: functional

Compound	MIC
O=C(NNC(=O)[C@@H]1CC[C@@H]2CN1C(=O)N2OS(=O)(=O)O)[C@@H]1CCCNC1 [ZIDEBACTAM]	≤ 0.12 µg/mL

The molecules below were run on Acinetobacter baumannii (assay: Synergistic antibacterial activity against Acinetobacter baumannii PR319 producing OXA-23/24/40 assessed as cefepime MIC at 8 ug/ml by broth microdilution method). Settings: dose 8 µg/ml.
Format: functional

Compound	MIC
O=C(NNC(=O)[C@@H]1CC[C@@H]2CN1C(=O)N2OS(=O)(=O)O)[C@@H]1CCCNC1 [ZIDEBACTAM]	> 16 µg/mL

The molecules below were run on Klebsiella pneumoniae (assay: Synergistic antibacterial activity against Klebsiella pneumoniae 761/1723 producing KPC-3 assessed as meropenem MIC at 4 ug/ml by broth microdilution method). Settings: dose 4 µg/ml.
Format: functional

Compound	MIC
O=C(NNC(=O)[C@@H]1CC[C@@H]2CN1C(=O)N2OS(=O)(=O)O)[C@@H]1CCCNC1 [ZIDEBACTAM]	≤ 0.12 µg/mL

What follows are molecules tested on Klebsiella pneumoniae (assay: Synergistic antibacterial activity against Klebsiella pneumoniae jefferson 1775 producing OXA-48 assessed as cefepime MIC at 4 ug/ml by broth microdilution method). Settings: dose 4 µg/ml.
Format: functional

Compound	MIC
O=C(NNC(=O)[C@@H]1CC[C@@H]2CN1C(=O)N2OS(=O)(=O)O)[C@@H]1CCCNC1 [ZIDEBACTAM]	≤ 0.12 µg/mL

These molecules were tested on Acinetobacter baumannii (assay: Synergistic antibacterial activity against Acinetobacter baumannii PR359 producing OXA-23 assessed as cefepime MIC at 4 ug/ml by broth microdilution method). Settings: dose 4 µg/ml.
Format: functional

Compound	MIC
O=C(NNC(=O)[C@@H]1CC[C@@H]2CN1C(=O)N2OS(=O)(=O)O)[C@@H]1CCCNC1 [ZIDEBACTAM]	8 µg/mL

The molecules below were run on Acinetobacter baumannii (assay: Synergistic antibacterial activity against ADC deleted Acinetobacter baumannii assessed as meropenem MIC at 4 ug/ml by broth microdilution method). Settings: dose 4 µg/ml.
Format: functional

Compound	MIC
O=C(NNC(=O)[C@@H]1CC[C@@H]2CN1C(=O)N2OS(=O)(=O)O)[C@@H]1CCCNC1 [ZIDEBACTAM]	≤ 0.12 µg/mL

Each molecule was assayed on Bacteria (assay: Inhibition of bacteria PDC-3 assessed as second order rate constant K2/K using nitrocefin as substrate). Settings: not given.

Compound	K
O=C(NNC(=O)[C@@H]1CC[C@@H]2CN1C(=O)N2OS(=O)(=O)O)[C@@H]1CCCNC1 [ZIDEBACTAM]	4.8 10^5/M/s

The molecules below were run on Acinetobacter baumannii (assay: Synergistic antibacterial activity against Acinetobacter baumannii PR476 producing OXA-24/40 assessed as meropenem MIC at 8 ug/ml by broth microdilution method). Settings: dose 8 µg/ml.
Format: functional

Compound	MIC
O=C(NNC(=O)[C@@H]1CC[C@@H]2CN1C(=O)N2OS(=O)(=O)O)[C@@H]1CCCNC1 [ZIDEBACTAM]	0.25 µg/mL

These molecules were tested on Acinetobacter baumannii (assay: Synergistic antibacterial activity against Acinetobacter baumannii PR420 producing OXA-23/24/40 assessed as cefepime MIC at 8 ug/ml by broth microdilution method). Settings: dose 8 µg/ml.
Format: functional

Compound	MIC
O=C(NNC(=O)[C@@H]1CC[C@@H]2CN1C(=O)N2OS(=O)(=O)O)[C@@H]1CCCNC1 [ZIDEBACTAM]	> 16 µg/mL

What follows are molecules tested on Acinetobacter baumannii (assay: Synergistic antibacterial activity against Acinetobacter baumannii PR323 producing OXA-24/40 assessed as cefepime MIC at 4 ug/ml by broth microdilution method). Settings: dose 4 µg/ml.
Format: functional

Compound	MIC
O=C(NNC(=O)[C@@H]1CC[C@@H]2CN1C(=O)N2OS(=O)(=O)O)[C@@H]1CCCNC1 [ZIDEBACTAM]	4 µg/mL

The molecules below were run on Klebsiella pneumoniae (assay: Synergistic antibacterial activity against Klebsiella pneumoniae CAV 1543 producing OXA-48 assessed as cefepime MIC at 4 ug/ml by broth microdilution method). Settings: dose 4 µg/ml.
Format: functional

Compound	MIC
O=C(NNC(=O)[C@@H]1CC[C@@H]2CN1C(=O)N2OS(=O)(=O)O)[C@@H]1CCCNC1 [ZIDEBACTAM]	≤ 0.12 µg/mL

What follows are molecules tested on Pseudomonas aeruginosa (assay: Synergistic antibacterial activity against Pseudomonas aeruginosa CL232 assessed as meropenem MIC at 4 ug/ml by broth microdilution method). Settings: dose 4 µg/ml.
Format: functional

Compound	MIC
O=C(NNC(=O)[C@@H]1CC[C@@H]2CN1C(=O)N2OS(=O)(=O)O)[C@@H]1CCCNC1 [ZIDEBACTAM]	> 16 µg/mL

The molecules below were run on Acinetobacter baumannii (assay: Synergistic antibacterial activity against ADC deleted Acinetobacter baumannii transfected with pWH1266 OXA-23 assessed as meropenem MIC at 4 ug/ml by broth microdilution method). Settings: dose 4 µg/ml.
Format: functional

Compound	MIC
O=C(NNC(=O)[C@@H]1CC[C@@H]2CN1C(=O)N2OS(=O)(=O)O)[C@@H]1CCCNC1 [ZIDEBACTAM]	> 16 µg/mL
